Reference: ChEMBL document CHEMBL3351588, “Design, synthesis and biological evaluation of N-alkyl or aryl substituted isoindigo derivatives as potential dual cyclin-dependent kinase 2 (CDK2)/glycogen synthase kinase 3β (GSK-3β) phosphorylation inhibitors” (Eur J Med Chem, 2014)
The source made the active and inactive calls. The calls are words filed in the database; no cut-off is given here.

Tests used:
[1] = Cytotoxicity against human HCT116 cells after 48 hrs by SRB assay; assay type: functional, cell-based; details: HCT-116, 48 h
Outline: (§1)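 Cells seeded at 5 × 10³ per well and allowed to attach for 12 h, then exposed to a range of drug concentrations in their own medium for 48 h. Fixed with ice-cold TCA for 1 h at 4 °C, washed, then stained with 0.4% SRB for 30 min at room temperature. IC50 is the mean of three independent experiments.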

K562 [2] = experiment: Induction of apoptosis in human K562 cells assessed as viable cells level at 5 uM after 48 hrs by Annexin V-FITC/propidium iodide staining based flow cytometry (reference value: 99.21%); assay type: functional
Outline: (§2)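 K562 cells exposed for 24 h or 48 h to 0, 5.0, 10.0, 15.0, 20.0 or 30.0 µM; vehicle DMSO 0.5% v/v. Cells stained with FITC-Annexin V, then counterstained with PI, and analysed by FACScan flow cytometry. Quadrants: Annexin V−/PI− viable; Annexin V+/PI− early apoptotic; Annexin V+/PI+ late apoptotic/necrotic.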

K562 [3] = experiment: Induction of apoptosis in human K562 cells assessed as necrotic cells level at 30 uM after 24 hrs by Annexin V-FITC/propidium iodide staining based flow cytometry (reference value: 0.0%); assay type: functional; outline: as §2
K562 [4] = experiment: Induction of apoptosis in human K562 cells assessed as late apoptotic cells level at 10 uM after 48 hrs by Annexin V-FITC/propidium iodide staining based flow cytometry (reference value: 0.54%); assay type: functional; outline: as §2
K562 [5] = experiment: Induction of cell cycle arrest in human K562 cells assessed as accumulation at S phase at 10 uM after 24 hrs by propidium iodide staining based flow cytometry (reference value: 44.90%); assay type: functional
K562 [6] = experiment: Induction of apoptosis in human K562 cells assessed as necrotic cells level at 10 uM after 48 hrs by Annexin V-FITC/propidium iodide staining based flow cytometry (reference value: 0.01%); assay type: functional; outline: as §2
K562 [7] = experiment: Reduction in c-myc protein expression in human K562 cells at 5 to 30 uM after 24 hrs by Western blotting method; assay type: functional, cell-based
A549 = experiment: Cytotoxicity against human A549 cells after 48 hrs by SRB assay; assay type: functional, cell-based; details: A549, 48 h; outline: as §1
K562 [8] = experiment: Induction of cell cycle arrest in human K562 cells assessed as accumulation at G2/M phase at 5 uM after 24 hrs by propidium iodide staining based flow cytometry (reference value: 18.96%); assay type: functional
K562 [9] = experiment: Induction of apoptosis in human K562 cells assessed as late apoptotic cells level at 30 uM after 24 hrs by Annexin V-FITC/propidium iodide staining based flow cytometry (reference value: 0.79%); assay type: functional; outline: as §2
K562 [10] = experiment: Induction of apoptosis in human K562 cells assessed as necrotic cells level at 5 uM after 48 hrs by Annexin V-FITC/propidium iodide staining based flow cytometry (reference value: 0.01%); assay type: functional; outline: as §2
K562 [11] = experiment: Induction of apoptosis in human K562 cells assessed as viable cells level at 20 uM after 48 hrs by Annexin V-FITC/propidium iodide staining based flow cytometry (reference value: 99.21%); assay type: functional; outline: as §2
K562 [12] = experiment: Induction of apoptosis in human K562 cells assessed as late apoptotic cells level at 10 uM after 24 hrs by Annexin V-FITC/propidium iodide staining based flow cytometry (reference value: 0.79%); assay type: functional; outline: as §2
K562 [13] = experiment: Induction of cell morphological changes in human K562 cells assessed as nuclei compaction at 5 to 30 uM after 24 hrs by Hoechst 33342/propidium iodide staining based inverted fluorescence microscopy; assay type: functional
Outline: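 Cells treated for 24 h with 5.0–30.0 μM or with 0.5% DMSO, then collected and washed with PBS. Stained with Hoechst 33342 (5.0 μg/mL, 10 min, 37 °C), then with PI (10.0 μg/mL, 10 min, room temperature, dark). Nuclei scored by fluorescence microscopy as condensed/bright, fragmented, or PI-positive.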

For `COc1ccc(N2C(=O)/C(=C3/C(=O)Nc4ccccc43)c3ccccc32)cc1`, the IC50 [1] was > 200 µM, the Activity (K562 [2]) was 97.78% and the Activity (K562 [3]) was 0%. It also gave an Activity (K562 [4]) of 1.39%, an Activity (K562 [5]) of 50.88% and an Activity (K562 [6]) of 0.02%. For the same compound, the inhibition (K562 [7]) was “Dose-dependent effect”, the IC50 (A549) was 31.9 µM and the Activity (K562 [8]) was 16.81%. The Activity (K562 [9]) was 20.02%, the Activity (K562 [10]) was 0% and the Activity (K562 [11]) was 82.42%. For the same compound, the Activity (K562 [12]) was 2.45% and the Activity (K562 [13]) was “Active”.
